MEKK2 WT-MEK5: raises or lowers MEK5 binding to wildtype human MEKK2 PB1 domain. Q9Y2U5. bead flow cytometry, Alexa488-MEK5 binding to MEKK2 WT; actives lie on both sides. binding response (% of control), % at 10 µM. actives 1.1% (n = 290,000); in the data active = binding response below about 67% or above about 130%; inconclusive = no clear call, values can overlap the other calls; inactive = in between
UBC13 polyUb: inhibitors of human UBC13 polyubiquitin chain formation; actives 0.47% (n = 330,000); TR-FRET; P61088; inhibition, % at 20 µM; in the data active = inhibition above about 45%, passing the limit was not always enough; inconclusive = no clear call, values can overlap the other calls
Target sequence (P61088 whole entry, looked up): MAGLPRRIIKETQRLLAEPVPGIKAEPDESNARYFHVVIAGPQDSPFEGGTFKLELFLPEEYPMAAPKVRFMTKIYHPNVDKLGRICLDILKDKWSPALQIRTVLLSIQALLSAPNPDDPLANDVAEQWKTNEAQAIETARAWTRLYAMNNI
MEKK2 mut-MEK5: signal of MEK5 binding to mutant human MEKK2 PB1 domain | bead flow cytometry, Alexa488-MEK5 binding to MEKK2 mutant | percent response, % at 10 µM | actives 0.35% (n = 290,000) | AID 1530; in the data active = percent response above about 24%, passing the limit was not always enough
MEKK3 PB1 HTS: raises or lowers MEK5 binding to the human MEKK3 PB1 domain; actives 1.4% (n = 290,000); binding response (% of control), % at 10 µM; bead-based flow cytometry, Alexa488-MEK5 binding to MEKK3; actives lie on both sides; 0 = blocked by unlabeled MEK5, 100 = vehicle; Q99759;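 active = binding response more than 3 SD above or below the average of its plate-row segment, actives on both sides; inconclusive = wells at one plate position flagged as instrument error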;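 also: Alexa488 bead fluorescence after subtracting the streptavidin-only scavenger bead signal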
Apaf1 inhib: inhibitors of human Apaf-1 apoptosome; actives 0.71% (n = 330,000); inhibition, % at 20 µM; reconstituted apoptosome caspase-3 activity, DEVD-Rh110 fluorescence; active = inhibition of at least 40% at 20 µM;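 also: plate controls were DMSO wells for no effect and DEVD-CHO caspase inhibitor wells for full effect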
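System – cell-free apoptosome with Apaf-1, procaspase-3 and caspase-9 · Buffer or medium – pH 7.5 Hepes buffer with CHAPS, BSA, DTT · Also added – cytochrome c with DEVD-Rh110 · Times – 30 min compound preincubation, 50 min activation, room temperature · Technique – Rh110 fluorescence intensity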
UCH37 inh: human UCH37 deubiquitinating enzyme inhibition; actives 0.33% (n = 330,000); inhibition, % (concentration not given with the values); AID 588478; purified proteasome/UCH37, Ub-AMC cleavage fluorescence; Q9Y5K5;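 active = mean inhibition over replicate wells above about 20%, limit read from the data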;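 also: 0% = compound-free wells with enzyme and 100% = wells lacking proteasome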
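Assay system: Proteasome-bound UCH37. Buffer or medium: pH 7.4 Tris-HCl (50 mM) with ovalbumin, ATP-MgCl2, DTT. Incubation: 30 min preincubation with enzyme, 25 min cleavage at room temperature. Measured by: fluorescence, ex 355 nm, em 460 nm. Read-out basis: percent inhibition. Control set: wells without proteasome as full block, compound-free enzyme plus substrate as uninhibited.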
Casp3 counter: inhibits human caspase-3 in UBC13 counter-screen; actives 4% (n = 1,400); inhibition, % at 20 µM; Recombinant caspase-3, Caspase-Glo 3/7 luminescence, 60 min; shares compounds with UBC13 polyUb; AID 488856;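 active = mean inhibition across replicates above about 26%, limit read from the data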;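 also: plate controls were DMSO with caspase-3 for no effect and DMSO wells lacking enzyme for full effect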
Target sequence (P42574 whole entry, looked up): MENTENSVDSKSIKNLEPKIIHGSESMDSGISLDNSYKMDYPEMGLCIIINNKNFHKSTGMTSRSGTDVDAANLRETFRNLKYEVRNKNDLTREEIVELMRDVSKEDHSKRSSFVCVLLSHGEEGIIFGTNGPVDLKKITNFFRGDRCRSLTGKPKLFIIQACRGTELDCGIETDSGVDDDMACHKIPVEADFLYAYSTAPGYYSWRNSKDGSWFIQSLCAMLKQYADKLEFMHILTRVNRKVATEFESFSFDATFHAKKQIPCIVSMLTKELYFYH
UBC13 confirm: confirmation of human UBC13 polyubiquitin inhibitors. shares compounds with UBC13 polyUb. actives 68% (n = 1,400). UBC13 polyubiquitination, TR-FRET, biochemical. inhibition, % at 10 µM; in the data active = inhibition above about 45%; inconclusive = no clear call, values can overlap the other calls
The depositor's hits bear a star; i = inactive; ? = inconclusive; . = no result shown. An excerpt weighted towards active compounds, which were near 3% of everything screened.

SMILES | MEKK2 WT-MEK5 | UBC13 polyUb | MEKK2 mut-MEK5 | MEKK3 PB1 HTS | Apaf1 inhib | UCH37 inh | Casp3 counter | UBC13 confirm
O=C(COC(=O)c1c[nH]c(=O)[nH]c1=O)Nc1cccc([N+](=O)[O-])c1 | . | 66* | . | . | -8 | 2 | -3 | 76*
CN(C)CCC(=O)C(Cc1ccccc1)c1ccccc1 (stereo not given) | . | 47* | . | . | -17 | 0 | 4 | 40
CC(OC(=O)Cn1c(C(F)(F)F)nc2ccccc21)C(N)=O (stereo not given) | 107 | -12 | 13 | 104 | 8 | 1 | . | .
O=C(COc1ccc(Cl)cc1)NNC(=O)c1ccccn1 | . | 71* | . | . | 11 | 2 | -2 | 97*
CN1CC(c2ccccc2Cl)C2(COc3ccccc3C2=O)C12C(=O)Nc1ccccc12 (stereo not given) | 94 | -8 | -1 | 98 | 36 | 1 | . | .
Cn1c2ccccc2c(=O)c2ccc(NCCc3cccs3)cc21 | . | 45* | . | . | 30 | -102 | 88* | ?
COc1ccc(C(=O)COC(=O)C(CC(C)C)N2C(=O)c3ccccc3C2=O)cc1 (stereo not given) | 99 | 6 | 2 | 100 | 21 | 0 | . | .
Cn1c(OCc2cccnc2)nc2c1c(=O)n(Cc1ccccc1)c(=O)n2C | 99 | -1 | -6 | 93 | 3 | 3 | . | .
O=C(NCCCn1ccnc1)C1CCN(S(=O)(=O)c2cc([N+](=O)[O-])ccc2Cl)CC1 | . | 82* | . | . | 23 | . | -1 | 64*
CCC(=O)NC(=S)NNC(=O)c1ccc(O)cc1 | 102 | 86* | 1 | 102 | 2 | 4 | 4 | 101*
CCc1ccc(Nc2ccc(C(=O)O)cc2[N+](=O)[O-])cc1 | 112 | -23 | 7 | 108 | 4 | 9 | . | .
O=C(Nc1ccncc1)C1CCN(S(=O)(=O)c2cccc(C(F)(F)F)c2)CC1 | . | 54* | . | . | 39 | -3 | 1 | 32
COc1ccc(-c2sc3ccccc3c2-c2ccc(OCCN(C)C)cc2)cc1 | . | 87* | . | . | 77* | 0 | -10 | 81*
Cc1cc(Br)ccc1OCCN1CC(C)OC(C)C1 (stereo not given) | 104 | 4 | 1 | 105 | -3 | 1 | . | .
CCN(CC)CCOc1ccc(/C(=C(\Cl)c2ccccc2)c2ccccc2)cc1 | . | 74* | . | . | 66* | 2 | -2 | 81*
Cc1cc[n+](C(C)C(=O)c2ccc(Cl)cc2)cc1 (stereo not given) | 107 | 3 | 3 | 102 | -12 | 5 | . | .
CCCc1nnc(NC(=O)c2nc(S(=O)(=O)Cc3cccc(C)c3)ncc2Cl)s1 | 107 | 54* | 4 | 106 | -6 | . | 5 | 62*
Cc1cc(C)c(NN=c2c(=O)c3ccccc3c2=O)c(C)c1 | . | -39 | . | . | 8 | 3 | . | .
CCCn1c(SCC(=O)Nc2ccccc2C(=O)NC2CC2)n[nH]c1=O | . | 8 | . | . | -5 | 2 | . | .
Cc1ccc(O)c(CNCCNCc2cc(C)ccc2O)c1 | . | 50* | . | . | 28 | 2 | 0 | 52*
Cc1ccc(C(=O)NCCn2c(N)c(C#N)c3nc4ccccc4nc32)cc1 | 90 | -1 | -2 | 92 | 10 | i | . | .
CCOC(=O)CSc1nc2ccccc2c(=O)n1C | 102 | 5 | 7 | 100 | 5 | -2 | . | .
CC(=O)NC(c1ccco1)c1cc(Cl)c2ccccc2c1O (stereo not given) | . | 47* | . | . | 16 | -4 | -2 | 37
CCCCOc1ccc(C(=O)NNC(=O)c2cnccn2)cc1OC | . | 64* | . | . | -5 | 5 | -3 | 24
Nc1ccc(C(=O)NN=Cc2ccc(OC(=O)c3ccccc3Cl)cc2)cc1 | . | . | . | . | . | 3 | . | .
SMILES | MEKK2 WT-MEK5 | UBC13 polyUb | MEKK2 mut-MEK5 | MEKK3 PB1 HTS | Apaf1 inhib | UCH37 inh | Casp3 counter | UBC13 confirm
COc1ccccc1C(=O)Nc1c2c(nn1-c1cccc(C)c1C)CS(=O)(=O)C2 | 98 | 46* | 2 | 98 | -13 | -17 | -2 | 41
Cc1ccc(Cl)cc1NC(=O)COC(=O)c1ccc(COc2ccc3c(C)cc(=O)oc3c2)cc1 | 95 | . | -2 | 93 | . | -12 | . | .
COCCCNC(=O)Cn1c(=O)n(CCCCCC(=O)Nc2ccccc2)c(=O)c2sccc21 | 94 | -4 | -3 | 100 | -10 | -1 | . | .
C#CCOCCOCCOCCNc1nc(N2CCN(C(=O)CCCCCCCCCCNC(=O)[C@H](CCCCN)n3cc(C)nn3)CC2)nc(N2CCN(C(=O)CCCCCCCCCCNC(=O)[C@@H]([C@H](C)CC)n3cc(CCCCCN)nn3)CC2)n1 | . | 126* | . | . | 82* | . | -1 | 128*
O=C(c1cccc(S(=O)(=O)N2CCCC2)c1)N1CCCC(C(F)(F)F)C1 (stereo not given) | . | 73* | . | . | 21 | -1 | -3 | 109*
CC(=O)Oc1c2occc2cc2ccc(=O)oc12 | 100 | -4 | 3 | 89 | -4 | -1 | . | .
Cn1c(SCC(=O)c2ccccc2)ncc(C(=O)Nc2ccccc2)c1=O | . | 57* | . | . | 6 | -17 | 95* | 53*
CCn1c(=O)cc(OCC(=O)Nc2cc(C)ccn2)c2ccccc21 | 97 | -3 | -2 | 99 | -9 | 1 | . | .
Fc1ccc(NC(=S)Nc2cc(Cl)ccc2Cl)cc1 | 107 | 6 | 0 | 115 | 8 | 1 | . | .
COc1ccc(-n2nc(C(=O)NCc3cc(OC)ccc3OC)c3c4ccccc4n(C)c3c2=O)cc1 | 82 | 47* | -13 | 85 | -11 | -108 | 2 | ?
CC(=O)N(C)/C=C1\Sc2ccccc2C1=O | . | -5 | . | . | -6 | 2 | . | .
COc1ccc(N(CC(O)Cn2c3ccccc3c3ccccc32)S(=O)(=O)c2ccccc2)cc1 (stereo not given) | 90 | 3 | -9 | 87 | 9 | 3 | . | .
COc1ccc(C(=O)Nc2ccc3oc(-c4cccc(F)c4)nc3c2)cc1OC | . | 54* | . | . | -3 | -63 | 3 | 35
COc1ccc(NC(=S)NNC(=O)c2nnn(-c3ccccc3)c2C)cc1 | 97 | 59* | -2 | 97 | 3 | . | -2 | 82*
O=C(NCCc1ccccc1)C1CCC(=O)N1CCc1ccccc1 (stereo not given) | 99 | 4 | 0 | 98 | -1 | -1 | . | .
CC(C)c1ccc(OCC(=O)NNC(=S)NC(=O)C2CC2)cc1 | 105 | 62* | 5 | 103 | 6 | . | -1 | 99*

Source: PubChem BioAssay
